Laboratory results: ChEMBL document CHEMBL1136943, “Nocathiacin analogs: Synthesis and antibacterial activity of novel water-soluble amides” (Bioorg Med Chem Lett, 2009)
In brackets after ≈: the same amount, converted by molar mass.

Assays:
[1] = Aqueous solubility by lyophilization solubility assay; format: physicochemical
Procedure, shortened: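 Amorphous powders from lyophilized material, as TFA salts; aqueous solubility measured by nephelometry.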

Enterococcus faecalis = assay: Antibacterial activity against Enterococcus faecalis C21560 in liquid culture by turbidity method; format: functional
Procedure, shortened: (§1)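 MIC is the lowest concentration giving 100% inhibition of bacterial growth in liquid culture, read by turbidity.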

Staphylococcus aureus [2] = assay: Antibacterial activity against Staphylococcus aureus MB2865 in liquid culture by turbidity method; format: functional; procedure, shortened: as §1
Streptococcus pneumoniae = assay: Antibacterial activity against Streptococcus pneumoniae CL2883 in liquid culture by turbidity method; format: functional; procedure, shortened: as §1
Staphylococcus aureus [3] = assay: Antibacterial activity against Staphylococcus aureus infected in mouse model assessed as reduction of >= 2 log 10 cfu kidney burden; format: functional
Procedure, shortened: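 Systemic S. aureus infection mouse model (SATOA). Compounds were given iv; […]. Kidney bacterial burden (cfu) was compared with untreated control. ED99 is the dose giving a reduction of at least 2 log10 cfu in kidney burden.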

SMILES | solubility [1] [µg/mL] | MIC (Enterococcus faecalis) [µg/mL] | MIC (Staphylococcus aureus [2]) [µg/mL] | MIC (Streptococcus pneumoniae) [µg/mL] | ED99 (Staphylococcus aureus [3]) [mg/kg]
CO/C(C)=C1/NC(=O)[C@H]([C@@H](C)O)NC(=O)c2csc(n2)-c2cc(O)c(-c3nc(C(=O)NCCNC(=O)CN4CCOCC4)cs3)nc2-c2csc(n2)[C@@H]2COC(=O)c3c4c5c(cccc5n3O)COC(=O)[C@@H](O[C@H]3C[C@](C)(O)[C@H](N(C)C)[C@H](C)O3)[C@@H](OC4)[C@H](NC(=O)c3csc1n3)c1nc(cs1)C(=O)N2.O=C(O)C(F)(F)F | > 10000 |  |  |  | 
CO/C(C)=C1/NC(=O)[C@H]([C@@H](C)O)NC(=O)c2csc(n2)-c2cc(O)c(-c3nc(C(=O)N4CCN(CC(=O)N(C)C)CC4)cs3)nc2-c2csc(n2)[C@@H]2COC(=O)c3c4c5c(cccc5n3O)COC(=O)[C@@H](O[C@H]3C[C@](C)(O)[C@H](N(C)C)[C@H](C)O3)[C@@H](OC4)[C@H](NC(=O)c3csc1n3)c1nc(cs1)C(=O)N2 |  | 0.25 (≈ 0.164 µM) | 0.12 (≈ 0.0788 µM) | 0.0038 (≈ 0.0025 µM) | 
CO/C(C)=C1/NC(=O)[C@H]([C@@H](C)O)NC(=O)c2csc(n2)-c2cc(O)c(-c3nc(C(=O)NCCCN4CCN(C)CC4)cs3)nc2-c2csc(n2)[C@@H]2COC(=O)c3c4c5c(cccc5n3O)COC(=O)[C@@H](O[C@H]3C[C@](C)(O)[C@H](N(C)C)[C@H](C)O3)[C@@H](OC4)[C@H](NC(=O)c3csc1n3)c1nc(cs1)C(=O)N2.O=C(O)C(F)(F)F | > 10000 |  |  |  | 
CO/C(C)=C1/NC(=O)[C@H]([C@@H](C)O)NC(=O)c2csc(n2)-c2cc(O)c(-c3nc(C(=O)NCCNC(N)=O)cs3)nc2-c2csc(n2)[C@@H]2COC(=O)c3c4c5c(cccc5n3O)COC(=O)[C@@H](O[C@H]3C[C@](C)(O)[C@H](N(C)C)[C@H](C)O3)[C@@H](OC4)[C@H](NC(=O)c3csc1n3)c1nc(cs1)C(=O)N2.O=C(O)C(F)(F)F | < 10000 |  |  |  | 
CO/C(C)=C1/NC(=O)[C@H]([C@@H](C)O)NC(=O)c2csc(n2)-c2cc(O)c(-c3nc(C(=O)NCCCN(C)C)cs3)nc2-c2csc(n2)[C@@H]2COC(=O)c3c4c5c(cccc5n3O)COC(=O)[C@@H](O[C@H]3C[C@](C)(O)[C@H](N(C)C)[C@H](C)O3)[C@@H](OC4)[C@H](NC(=O)c3csc1n3)c1nc(cs1)C(=O)N2.O=C(O)C(F)(F)F | > 10000 |  |  |  | 
CO/C(C)=C1/NC(=O)[C@H]([C@@H](C)O)NC(=O)c2csc(n2)-c2cc(O)c(-c3nc(C(=O)NCCN)cs3)nc2-c2csc(n2)[C@@H]2COC(=O)c3c4c5c(cccc5n3O)COC(=O)[C@@H](O[C@H]3C[C@](C)(O)[C@H](N(C)C)[C@H](C)O3)[C@@H](OC4)[C@H](NC(=O)c3csc1n3)c1nc(cs1)C(=O)N2.O=C(O)C(F)(F)F | > 10000 |  |  |  | 
CO/C(C)=C1/NC(=O)[C@H]([C@@H](C)O)NC(=O)c2csc(n2)-c2cc(O)c(-c3nc(C(=O)N(C)CCN(C)C)cs3)nc2-c2csc(n2)[C@@H]2COC(=O)c3c4c5c(cccc5n3O)COC(=O)[C@@H](O[C@H]3C[C@](C)(O)[C@H](N(C)C)[C@H](C)O3)[C@@H](OC4)[C@H](NC(=O)c3csc1n3)c1nc(cs1)C(=O)N2.O=C(O)C(F)(F)F | > 10000 |  |  |  | 
CO/C(C)=C1/NC(=O)[C@H]([C@@H](C)O)NC(=O)c2csc(n2)-c2cc(O)c(-c3nc(C(=O)N4CCN(C)CC4)cs3)nc2-c2csc(n2)[C@@H]2COC(=O)c3c4c5c(cccc5n3O)COC(=O)[C@@H](O[C@H]3C[C@](C)(O)[C@H](N(C)C)[C@H](C)O3)[C@@H](OC4)[C@H](NC(=O)c3csc1n3)c1nc(cs1)C(=O)N2.O=C(O)C(F)(F)F | > 10000 |  |  |  | 
CO/C(C)=C1/NC(=O)[C@H]([C@@H](C)O)NC(=O)c2csc(n2)-c2cc(O)c(-c3nc(C(=O)NCCCN4CCOCC4)cs3)nc2-c2csc(n2)[C@@H]2COC(=O)c3c4c5c(cccc5n3O)COC(=O)[C@@H](O[C@H]3C[C@](C)(O)[C@H](N(C)C)[C@H](C)O3)[C@@H](OC4)[C@H](NC(=O)c3csc1n3)c1nc(cs1)C(=O)N2.O=C(O)C(F)(F)F | > 10000 |  |  |  | 
CO/C(C)=C1/NC(=O)[C@H]([C@@H](C)O)NC(=O)c2csc(n2)-c2cc(O)c(-c3nc(C(=O)NCCNC(=O)c4cc(O)cc(O)c4)cs3)nc2-c2csc(n2)[C@@H]2COC(=O)c3c4c5c(cccc5n3O)COC(=O)[C@@H](O[C@H]3C[C@](C)(O)[C@H](N(C)C)[C@H](C)O3)[C@@H](OC4)[C@H](NC(=O)c3csc1n3)c1nc(cs1)C(=O)N2 |  | > 1 | > 1 |  | 
CO/C(C)=C1/NC(=O)[C@H]([C@@H](C)O)NC(=O)c2csc(n2)-c2cc(O)c(-c3nc(C(=O)NCC(=O)N4CCN(C)CC4)cs3)nc2-c2csc(n2)[C@@H]2COC(=O)c3c4c5c(cccc5n3O)COC(=O)[C@@H](O[C@H]3C[C@](C)(O)[C@H](N(C)C)[C@H](C)O3)[C@@H](OC4)[C@H](NC(=O)c3csc1n3)c1nc(cs1)C(=O)N2.O=C(O)C(F)(F)F | > 10000 |  |  |  | 
C=C(NC(=O)c1csc(-c2nc3c(cc2O)-c2nc(cs2)C(=O)N[C@@H]([C@@H](C)O)C(=O)N/C(=C(\C)OC)c2nc(cs2)C(=O)N[C@@H]2c4nc(cs4)C(=O)N[C@@H](COC(=O)c4c5c6c(cccc6n4O)COC(=O)[C@@H](O[C@H]4C[C@](C)(O)[C@H](N(C)C)[C@H](C)O4)[C@H]2OC5)c2nc-3cs2)n1)C(N)=O.O=C(O)C(F)(F)F [NOCATHIACIN I] | 340 |  |  |  | 

Now from value to compound, other results behind:

solubility [1] [µg/mL] | MIC (Enterococcus faecalis) [µg/mL] | MIC (Staphylococcus aureus [2]) [µg/mL] | MIC (Streptococcus pneumoniae) [µg/mL] | SMILES | ED99 (Staphylococcus aureus [3]) [mg/kg]
 | 2 (≈ 1.42 µM) | 0.5 (≈ 0.354 µM) | 0.06 (≈ 0.0425 µM) | CO/C(C)=C1/NC(=O)[C@H]([C@@H](C)O)NC(=O)c2csc(n2)-c2cc(O)c(-c3nc(C(=O)NCCN)cs3)nc2-c2csc(n2)[C@@H]2COC(=O)c3c4c5c(cccc5n3O)COC(=O)[C@@H](O[C@H]3C[C@](C)(O)[C@H](N(C)C)[C@H](C)O3)[C@@H](OC4)[C@H](NC(=O)c3csc1n3)c1nc(cs1)C(=O)N2 | 
10000 |  |  |  | CO/C(C)=C1/NC(=O)[C@H]([C@@H](C)O)NC(=O)c2csc(n2)-c2cc(O)c(-c3nc(C(=O)NCCNCC(O)CO)cs3)nc2-c2csc(n2)[C@@H]2COC(=O)c3c4c5c(cccc5n3O)COC(=O)[C@@H](O[C@H]3C[C@](C)(O)[C@H](N(C)C)[C@H](C)O3)[C@@H](OC4)[C@H](NC(=O)c3csc1n3)c1nc(cs1)C(=O)N2.O=C(O)C(F)(F)F (stereo not given in full) | 
 | 0.03 (≈ 0.0199 µM) | 0.0038 (≈ 0.00252 µM) | 0.00048 (≈ 0.000318 µM) | CO/C(C)=C1/NC(=O)[C@H]([C@@H](C)O)NC(=O)c2csc(n2)-c2cc(O)c(-c3nc(C(=O)NCC(=O)N4CCN(C)CC4)cs3)nc2-c2csc(n2)[C@@H]2COC(=O)c3c4c5c(cccc5n3O)COC(=O)[C@@H](O[C@H]3C[C@](C)(O)[C@H](N(C)C)[C@H](C)O3)[C@@H](OC4)[C@H](NC(=O)c3csc1n3)c1nc(cs1)C(=O)N2 | 0.13
> 10000 |  |  |  | CO/C(C)=C1/NC(=O)[C@H]([C@@H](C)O)NC(=O)c2csc(n2)-c2cc(O)c(-c3nc(C(=O)NCCN(C)C)cs3)nc2-c2csc(n2)[C@@H]2COC(=O)c3c4c5c(cccc5n3O)COC(=O)[C@@H](O[C@H]3C[C@](C)(O)[C@H](N(C)C)[C@H](C)O3)[C@@H](OC4)[C@H](NC(=O)c3csc1n3)c1nc(cs1)C(=O)N2.O=C(O)C(F)(F)F | 
 | 0.5 (≈ 0.344 µM) | 0.06 (≈ 0.0412 µM) | 0.0075 (≈ 0.00516 µM) | CO/C(C)=C1/NC(=O)[C@H]([C@@H](C)O)NC(=O)c2csc(n2)-c2cc(O)c(-c3nc(C(=O)NCCNC(N)=O)cs3)nc2-c2csc(n2)[C@@H]2COC(=O)c3c4c5c(cccc5n3O)COC(=O)[C@@H](O[C@H]3C[C@](C)(O)[C@H](N(C)C)[C@H](C)O3)[C@@H](OC4)[C@H](NC(=O)c3csc1n3)c1nc(cs1)C(=O)N2 | 
> 10000 |  |  |  | CO/C(C)=C1/NC(=O)[C@H]([C@@H](C)O)NC(=O)c2csc(n2)-c2cc(O)c(-c3nc(C(=O)NCCNC(=O)CN(C)C)cs3)nc2-c2csc(n2)[C@@H]2COC(=O)c3c4c5c(cccc5n3O)COC(=O)[C@@H](O[C@H]3C[C@](C)(O)[C@H](N(C)C)[C@H](C)O3)[C@@H](OC4)[C@H](NC(=O)c3csc1n3)c1nc(cs1)C(=O)N2.O=C(O)C(F)(F)F | 
 | 0.12 (≈ 0.0826 µM) | 0.06 (≈ 0.0413 µM) | 0.0038 (≈ 0.00261 µM) | CO/C(C)=C1/NC(=O)[C@H]([C@@H](C)O)NC(=O)c2csc(n2)-c2cc(O)c(-c3nc(C(=O)N(C)CCN(C)C)cs3)nc2-c2csc(n2)[C@@H]2COC(=O)c3c4c5c(cccc5n3O)COC(=O)[C@@H](O[C@H]3C[C@](C)(O)[C@H](N(C)C)[C@H](C)O3)[C@@H](OC4)[C@H](NC(=O)c3csc1n3)c1nc(cs1)C(=O)N2 | >0.5
 | 0.12 (≈ 0.0826 µM) | 0.06 (≈ 0.0413 µM) | 0.00095 (≈ 0.000654 µM) | CO/C(C)=C1/NC(=O)[C@H]([C@@H](C)O)NC(=O)c2csc(n2)-c2cc(O)c(-c3nc(C(=O)NCCCN(C)C)cs3)nc2-c2csc(n2)[C@@H]2COC(=O)c3c4c5c(cccc5n3O)COC(=O)[C@@H](O[C@H]3C[C@](C)(O)[C@H](N(C)C)[C@H](C)O3)[C@@H](OC4)[C@H](NC(=O)c3csc1n3)c1nc(cs1)C(=O)N2 | >0.5
> 10000 |  |  |  | CO/C(C)=C1/NC(=O)[C@H]([C@@H](C)O)NC(=O)c2csc(n2)-c2cc(O)c(-c3nc(C(=O)N4CCN(CC(=O)N(C)C)CC4)cs3)nc2-c2csc(n2)[C@@H]2COC(=O)c3c4c5c(cccc5n3O)COC(=O)[C@@H](O[C@H]3C[C@](C)(O)[C@H](N(C)C)[C@H](C)O3)[C@@H](OC4)[C@H](NC(=O)c3csc1n3)c1nc(cs1)C(=O)N2.O=C(O)C(F)(F)F | 
 | 2 (≈ 1.35 µM) | 0.5 (≈ 0.337 µM) | 0.125 (≈ 0.0841 µM) | CO/C(C)=C1/NC(=O)[C@H]([C@@H](C)O)NC(=O)c2csc(n2)-c2cc(O)c(-c3nc(C(=O)NCCNCC(O)CO)cs3)nc2-c2csc(n2)[C@@H]2COC(=O)c3c4c5c(cccc5n3O)COC(=O)[C@@H](O[C@H]3C[C@](C)(O)[C@H](N(C)C)[C@H](C)O3)[C@@H](OC4)[C@H](NC(=O)c3csc1n3)c1nc(cs1)C(=O)N2 (stereo not given in full) | 
